By IC50 is commonly meant the concentration at which inhibition is half-maximal. The low end stands for inhibition by little substance, the high end for a need for much substance. As usually defined, the T/C is the result in the treated group divided by that in the control group, in per cent.

Assay [1] deals with Cyclin-dependent kinase 2/cyclin E (Homo sapiens, UniProt P24941). The experiment in a line: Inhibition of Cyclin-dependent kinase 2-cyclin E. It counts as protein-complex assay. Put shortly: (§1)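 Cell-free kinase assay with the CDK/cyclin complex as enzyme. Read-out is phosphorylation of RB protein as substrate. IC50 values were reported.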
The target of assay [2] is Cyclin-dependent kinase 1/cyclin B (Homo sapiens, UniProt P06493). The assay can be described thus: Inhibition of cyclin-dependent kinase 1-cyclin B. It counts as protein-complex assay. Put shortly: as §1
Assay [3] deals with Cyclin-dependent kinase 4/cyclin D (Homo sapiens, UniProt P11802). The assay can be described thus: Inhibition of Cyclin-dependent kinase 4-cyclin D. It counts as protein-complex assay. A digest of the protocol: as §1
Assay [4] relates to A2780. The experiment in a line: Cytotoxic effect on human ovarian (A2780) cancer cell line. The format is functional, cell-based.
Assay [5] is filed under the species Mus musculus. The experiment in a line: Compound was tested binding to mouse serum. The format is functional. Put shortly:
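Free versus bound fraction measured by equilibrium dialysis against mouse serum.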

In assay [6] the test system is Mus musculus. The assay can be described thus: In vivo anticancer activity of compound was determined as increase in survival time of treated groups versus untreated control against P388 murine leukemia in mice at 4 mg/kg. The format is functional. A digest of the protocol:
(§2)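 P388 murine leukemia cells implanted ip into immunocompetent mice. Drug given ip right after implantation, then once daily for 7 days (qdx7). Efficacy read as increase in lifespan, reported as the ratio of lifespan of the treated group (T) to the control group (C) (%T/C).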

Assay [7] relates to Mus musculus. The experiment in a line: In vivo anticancer activity of compound was determined as increase in survival time of treated groups versus untreated control against P388 murine leukemia in mice at 90 mg/kg. The format is functional. A digest of the protocol: as §2

`CC(C)(C)c1cnc(CSc2cnc(Nc3cccnc3)s2)o1`: the IC50 was found to be 3 nM in assay [1], 10 nM in assay [2], 130 nM in assay [3] and 50 nM in assay [4].

For `CC(C)(C)c1cnc(CSc2cnc(NC(=O)Cc3cccnc3)s2)o1`, the IC50 worked out at 5 nM in assay [1], 80 nM in assay [2], 1090 nM in assay [3] and 240 nM in assay [4].

As to `CC(C)(CO)CNCc1ccc(Nc2ncc(SCc3ncc(C(C)(C)C)o3)s2)nc1`, the Binding in assay [5] was determined as 90%. Also, the IC50 in assay [1] amounted to 3 nM; in assay [2] it was 18 nM; in assay [3], 26 nM; in assay [4], 3 nM. In addition, the T/C in assay [6] is reported as 156%.

Consider `CC(C)(C)c1cnc(CSc2cnc(Nc3ccccc3)s2)o1`, for which the IC50 in assay [1] was 4 nM; in assay [2], 12 nM; in assay [3], 78 nM; in assay [4], 140 nM.

In assay [5], `CC(C)(C)c1cnc(CSc2cnc(Nc3ccc(S(=O)(=O)NCCO)cc3)s2)o1` returned a Binding of 97%. Further, the IC50 in assay [1] was determined as 2 nM; in assay [2] it was 10 nM; in assay [3], 233 nM; in assay [4], 69 nM. In addition, in assay [7], the T/C is listed as 180%.

In the case of `CC(C)(C)c1cnc(CSc2cnc(Nc3ccccn3)s2)o1`, the IC50 in assay [1] worked out at 2 nM; in assay [2], 4 nM; in assay [3] it was 9 nM; in assay [4] it was 10 nM.

Source of the values: ChEMBL document CHEMBL1148265, “Synthesis and biological activity of N-aryl-2-aminothiazoles: potent pan inhibitors of cyclin-dependent kinases” (Bioorg Med Chem Lett, 2004).
